The test system of experiment [1] is Nucleic Acid. The experiment is described as follows: Induction of Escherichia coli 16S rRNA cleavage at 10 ug/20 mL by gel electrophoresis. The class given is nucleic-acid assay. The essentials: (§1)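 Nucleic acids (double-stranded DNA and 16S rRNA) were isolated from E. coli and exposed to compound at 10 µg/20 mL; cleavage was scored by gel electrophoresis.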

The subject of experiment [2] is Nucleic Acid. The experiment is described as follows: Induction of Escherichia coli double stranded DNA cleavage at 10 ug/20 mL by gel electrophoresis. The class given is nucleic-acid assay. In short, it runs like this:
as §1

For a further experiment, the system named is K562. The experiment is described as follows: Cytotoxicity against human K562 cells. The class given is functional. As to conditions: read-out: LC50 (the source's name).
A further experiment relates to Candida albicans. The experiment is described as follows: Antifungal activity against Candida albicans at 25 ug/disk by paper disk method. The class given is functional. As to conditions: read-out: IZ. In short, it runs like this: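 Paper disk diffusion against Candida albicans with 25 µg loaded per disk; read-out is the diameter of the clear zone of inhibition, in mm.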

In brackets after ≈: the same amount, converted by molar mass. Activity calls are given as the source filed them. No cut-off for these calls is given here.

Our source for the Activity, CC50 and zone of inhibition values is ChEMBL document CHEMBL1156382, “New steroidal alkaloids from an undescribed sponge of the genus Corticium” (2001).

Consider `CC(C)=C1CCN=C1C[C@@H](C)[C@H]1CC[C@H]2C3=CC[C@H]4[C@@H](O)[C@@H](N(C)C)CC[C@]4(C)[C@H]3CC[C@]12C` [LOKYSTEROLAMINE A], for which the result with Nucleic Acid [1] and with Nucleic Acid [2] was inactive. Moreover, the CC50 in the experiment on K562 is 0.9 µg/mL (≈ 1.93 µM). Further, the zone of inhibition at 25 µg/disc with Candida albicans stood at 9 mm.

For the compound `CC(C)=C1CC[N+]([O-])=C1C[C@@H](C)[C@H]1CC[C@H]2C3=CC[C@H]4[C@@H](O)[C@@H](N(C)C)CC[C@]4(C)[C@H]3CC[C@]12C` [PLAKINAMINE E], the outcome in the experiment with Nucleic Acid [1] and in the experiment on Nucleic Acid [2] was Active. The CC50 in the experiment on K562 was 0.2 µg/mL (≈ 0.414 µM). Besides, the zone of inhibition at 25 µg/disc in the experiment with Candida albicans was found to be 12 mm.

With `CC(C)=C1CCN=C1C[C@@H](C)[C@H]1CC[C@H]2C3=CC[C@H]4C(=O)[C@@H](N(C)C)CC[C@]4(C)[C@H]3CC[C@]12C` [PLAKINAMINE F], the outcome with Nucleic Acid [1] and in the experiment on Nucleic Acid [2] was inactive. The CC50 in the experiment with K562 stood at 1.3 µg/mL (≈ 2.8 µM). Also, in the experiment on Candida albicans, the zone of inhibition at 25 µg/disc was determined as 8 mm.
